In ChEMBL document CHEMBL1128497, “Synthesis and in vitro and in vivo antitumor activity of a series of trans platinum antitumor complexes” (J Med Chem, 1995):
Several values for one entry are separate records, joined by “and”; a condition that tells them apart may be missing. Equal values may be shown once. Activity calls are given as the source filed them. The rule behind the calls is not given here.

What was measured:
[1] = system: 41M; assay: In vitro antitumor activity against 41M cell line.; format: functional, cell-based, Homo sapiens
Outline: (§1)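 Human ovarian carcinoma monolayers were grown in DMEM with 10% FCS, insulin and hydrocortisone under 10% CO2. Cells were seeded at 5 × 10^3–1 × 10^4 per well and left to attach overnight. Drugs were freshly dissolved in 0.9% saline (1 mM or 500 μM stocks) and added to quadruplicate wells for 96 h. Cell mass was read by SRB staining. IC50 values are means of at least two experiments.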

[2] = system: 41M; assay: In vitro antitumor activity against 41McisR cell line.; format: functional, cell-based, Homo sapiens; outline: as §1
[3] = system: A2780; assay: In vitro antitumor activity against A2780cisR cell line.; format: functional, cell-based, Homo sapiens; outline: as §1
[4] = system: A2780; assay: In vitro antitumor activity against A2780 cell line.; format: functional, cell-based, Homo sapiens; outline: as §1
[5] = system: CH1; assay: In vitro antitumor activity against CH1cisR cell line.; format: functional, cell-based, Homo sapiens; outline: as §1
[6] = system: CH1; assay: (§2) In vitro antitumor activity against CH1 cell line.; format: functional, cell-based, Homo sapiens; outline: as §1
[7] = system: Mus musculus; assay: In Vivo Antitumor activity against the acquired cisplatin-resistant ADJ/PC6 Plasmacytoma (ADJ/PC6cisR) in mice; format: ADME, organism-based
[8] = In vivo antitumor activity by i.p. administration against murine ADJ/PC6 (sc) plasmacytoma.; format: ADME, organism-based; settings: mouse, ip
[9] = system: SK-OV-3; assay: In vitro antitumor activity against SK-OV-3 cell line.; format: functional, cell-based, Homo sapiens; outline: as §1
[10] = system: Mus musculus; assay: In Vivo Antitumor activity by ip administration against Murine ADJ/PC6 (sc) Plasmacytoma in mice; format: functional, organism-based; settings: Plasma
Outline: (§3)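 ADJ/PC6 plasmacytoma (or its cisplatin-resistant subline) was implanted sc as 1 mm3 fragments. On day 20 mice received a single ip injection of drug as a sonicated suspension in arachis oil, at halving doses. Ten days later tumors were dissected and weighed against controls. […] Therapeutic index is MTD/ED90, alongside LD50.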

[11] = system: Mus musculus; assay: In Vivo Antitumor activity by ip administration against Murine ADJ/PC6 (sc) Plasmacytoma in mice; - = 90% tumor inhibition not obtained; format: functional, organism-based; settings: Plasma; outline: as §3
[12] = system: A2780; assay: Resistant factor determined between IC50 of resistant line to that of parental A2780 cell line; format: functional, cell-based; settings: Homo sapiens
Outline: (§4)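 Resistance factor is the IC50 in the cisplatin-resistant subline divided by the IC50 in its parent line. IC50s came from a 96 h SRB cytotoxicity assay run in quadruplicate wells.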

[13] = system: CH1; assay: Resistant factor, determined between IC50 of resistant line to that of CHcisR cell line; format: functional, cell-based; settings: Homo sapiens; CH1cisR; outline: as §4
[14] = system: Mus musculus; assay: Ability to inhibit Antitumor activity against PXN/109T/C Human Ovarian Cracinoma xenograft in mice at dose 4 mg/kg by ip administration; format: functional, organism-based; set-up: dose 4 mg/kg
Outline: (§5)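 Human ovarian carcinoma xenografts were grown subcutaneously in female Balb C nude mice. Tumors were measured weekly until they doubled their starting volume. Growth delay is the difference in doubling time between treated and control tumors.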

[15] = system: 41M; assay: Resistant factor was determined between IC50 of cisplatin-resistant human tumor cell lines to that of […] cell line; format: functional, cell-based; outline: as §4
[16] = system: Mus musculus; assay: Ability to inhibit Antitumor activity against PXN/109T/CC Human Ovarian Cracinoma xenograft in mice at dose 50 mg/kg by ip administration; format: functional, organism-based; set-up: dose 50 mg/kg; outline: as §5
[17] = system: Mus musculus; assay: Ability to inhibit Antitumor activity against PXN/109T/CC Human Ovarian Cracinoma xenograft in mice at dose 8 mg/kg by ip administration; format: functional, organism-based; set-up: dose 8 mg/kg; outline: as §5
[18] = system: Mus musculus; assay: Ability to inhibit Antitumor activity against PXN/109T/C Human Ovarian Cracinoma xenograft in mice at dose 20 mg/kg by ip administration; format: functional, organism-based; set-up: dose 20 mg/kg; outline: as §5
[19] = system: CH1; assay: as §2; format: functional, cell-based, Homo sapiens; outline: as §1; remark: listed apart in the source
[20] = system: Mus musculus; assay: Ability to inhibit Antitumor activity against PXN/109T/C Human Ovarian Cracinoma xenograft in mice at dose 10 mg/kg by ip administration; format: functional, organism-based; set-up: dose 10 mg/kg; outline: as §5
[21] = system: Mus musculus; assay: Ability to inhibit Antitumor activity against HX/110 Human Ovarian Cracinoma xenograft in mice at dose 2 mg/kg by ip administration; format: functional, organism-based; set-up: dose 2 mg/kg; outline: as §5
[22] = system: Mus musculus; assay: Ability to inhibit Antitumor activity against OVCAR-3 Human Ovarian Cracinoma xenograft in mice at dose 2 mg/kg by ip administration; format: functional, organism-based; set-up: dose 2 mg/kg; outline: as §5
[23] = system: Mus musculus; assay: Ability to inhibit Antitumor activity against OVCAR-3 Human Ovarian Cracinoma xenograft in mice at dose 4 mg/kg by ip administration; format: functional, organism-based; set-up: dose 4 mg/kg; outline: as §5
[24] = system: Mus musculus; assay: Ability to inhibit Antitumor activity against PXN/100 Human Ovarian Cracinoma xenograft in mice at dose 2 mg/kg by ip administration; format: functional, organism-based; set-up: dose 2 mg/kg; outline: as §5
[25] = system: Mus musculus; assay: Ability to inhibit Antitumor activity against PXN/100 Human Ovarian Cracinoma xenograft in mice at dose 4 mg/kg by ip administration; format: functional, organism-based; set-up: dose 4 mg/kg; outline: as §5
[26] = system: Mus musculus; assay: Ability to inhibit Antitumor activity against PXN/109T/C Human Ovarian Cracinoma xenograft in mice at dose 2 mg/kg by ip administration; format: functional, organism-based; set-up: dose 2 mg/kg; outline: as §5
[27] = system: Mus musculus; assay: Ability to inhibit Antitumor activity against PXN/109T/CC Human Ovarian Cracinoma xenograft in mice at dose 2 mg/kg by ip administration; format: functional, organism-based; set-up: dose 2 mg/kg; outline: as §5
[28] = system: Mus musculus; assay: Ability to inhibit Antitumor activity against SKOV-3 Human Ovarian Cracinoma xenograft in mice at dose 4 mg/kg by ip administration; format: functional, organism-based; set-up: dose 4 mg/kg; outline: as §5

Row | Substance | ED90 [10] | RF [12] | RF [13] | RF [15] | further results
1 | CISPLATIN [listing 1 of 2 here] |  |  |  |  | IC50 [1]: 260 nM; IC50 [2]: 1200 nM; IC50 [3]: 5200 nM; IC50 [4]: 330 nM; IC50 [5]: 710 nM; IC50 [6]: 110 nM; LD50 [7]: 11 mg/kg; LD50 [8]: 11.3 mg/kg; IC50 [9]: 4400 nM
2 | CISPLATIN [listing 2 of 2 here] | 1.6 mg/kg |  |  |  | 
3 | TRANSPLATIN |  |  |  |  | ED90 [11]: inactive
4 | trans-Amminetetrachloro(quinuclidine)-platinium (IV) |  | 1.1 | 1 | 1 | Growth delay [14]: 0 days
5 | trans-a,f-Dichloro-b,d-bis(cyclohexylamine)-c,e-dihydroxo-platinium (IV) | 40 mg/kg | 4 | 1.1 | 1.5 | Growth delay [16]: 1.8 days
6 | trans-a-Ammine-b,d-dichloro-c,e-dihydrooxy-f-(Morphiline)-platinium (IV) | 94 mg/kg | 4.3 | 1.6 | 2.1 | 
7 | trans-a-Ammine-b,d-dichloro-c,e-dihydrooxy-f-(cyclopentylamine)-platinium (IV) | 2.5 mg/kg | 5.5 | 1.7 | 1.2 | 
8 | trans-a-Ammine-b,d-dichloro-c,e-dihydroxo-f-(1,1,3,3-tetramethyl butylamine)-platinium (IV) | 9.6 mg/kg | 5.5 | 1.5 | 2.1 | 
9 | trans-a-Ammine-b,d-dichloro-c,e-dihydroxo-f-(N-methylcyclohexylamine)-platinium (IV) | 9.4 mg/kg | 3.7 | 2.2 | 0.7 | Growth delay [17]: 1.1 days
10 | trans-a-Ammine-b,d-dichloro-c,e-dihydroxo-f-(exo-2-aminonorbornane)-platinium (IV) | 4.9 mg/kg | 12 | 1.2 | 1 | 
11 | trans-a-Ammine-b,d-dichloro-c,e-dihydroxy-f-(benzylamine)-platinium (IV) | 22 mg/kg | 4 | 1.7 | 1 | Growth delay [18]: 8.3 days
12 | trans-a-ammine-b,d-dichloro-f-(2-methyl1-2-propylamine)-c,e-dihydroxoplatinium (IV) [listing 1 of 2 here] |  |  |  |  | IC50 [1]: 4500 nM and 1100 nM; IC50 [2]: 8000 nM and 900 nM; IC50 [3]: 8500 nM and 4200 nM; IC50 [4]: 800 nM and 210 nM; IC50 [5]: 3400 nM and 1620 nM; IC50 [6]: 740 nM; IC50 [19]: 1100 nM; LD50 [8]: 35.5 mg/kg and 35 mg/kg; IC50 [9]: 34000 nM and 4700 nM
13 | trans-a-ammine-b,d-dichloro-f-(2-methyl1-2-propylamine)-c,e-dihydroxoplatinium (IV) [listing 2 of 2 here] | 4.9 mg/kg and 4.7 mg/kg |  |  |  | Growth delay [20]: 13.4 days
14 | trans-a-ammine-b,d-dichloro-f-(cyclohexylamine)-c,e-bis-(ethylcarbamato)platinium (IV) | 185 mg/kg | 3.3 | 1.2 | 0.7 | 
15 | trans-a-ammine-b,d-dichloro-f-(cyclohexylamine)-c,e-dihydroxoplatinium (IV) |  |  |  |  | Growth delay [21]: 25.5 days; Growth delay [22]: 12 days; Growth delay [23]: 16.8 days; Growth delay [24]: 23.9 days; Growth delay [25]: 63.7 days; Growth delay [26]: 17 days; Growth delay [27]: 5.4 days; Growth delay [28]: 7 days
